Test results from ChEMBL document CHEMBL4330179, “De Novo Discovery of Nonstandard Macrocyclic Peptides as Noncompetitive Inhibitors of the Zika Virus NS2B-NS3 Protease” (ACS Med Chem Lett, 2019).
Active and inactive are the calls of the source. Positions of bridges follow the written chain, without caps; N, C: chain ends. Non-standard residues stand in square brackets, D forms with d. Residues, ends and D or L forms follow the SMILES beside them. NMeY = CN[C@@H](Cc1ccc(O)cc1)C(=O)O; NMeF = CN[C@@H](Cc1ccccc1)C(=O)O; NMeS = CN[C@@H](CO)C(=O)O; Sar = CNCC(=O)O

Columns and labels:
[1] = molecular target: Prothrombin (Homo sapiens) (UniProt P00734); assay: Inhibition of thrombin (unknown origin) at 25 uM using Boc-Val-Pro-Arg-AMC as substrate preincubated for 15 mins followed by substrate addition and measured for 10 mins by fluorescence assay
Outline: (§1)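 Serine protease counter-screens (thrombin, trypsin), tested up to a highest concentration of 25 or 50 μM.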

Nonstructural protein 3 [2] = molecular target: T1, Nonstructural protein 3 (Zika virus, UniProt A0A024AXB9); assay: Inhibition of C-terminal His6-tagged unlinked Zika virus NS2B-NS3 protease domain expressed in Escherichia coli Bl21(DE3) using Bz-Nle-Lys-Lys-Arg-AMC as substrate after 30 mins by fluorophotometric method
Outline: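 Unlinked Zika NS2B-NS3 protease at 0.5 nM with Bz-Nle-Lys-Lys-Arg-AMC substrate.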

[3] = Selectivity index, ratio of IC50 for C-terminal His6-tagged linked Dengue virus serotype 2 NS2B-NS3 protease domain expressed in Escherichia coli Bl21(DE3) to Ki for non-competitive inhibition of C-terminal His6-tagged linked Zika virus NS2B-NS3 protease domain expressed in Escherichia coli Bl21(DE3)
Genome polyprotein [4] = molecular target: Genome polyprotein (West Nile virus, UniProt P06935); assay: Inhibition of C-terminal His6-tagged linked West Nile virus NS2B-NS3 protease domain expressed in Escherichia coli Bl21(DE3) preincubated for 15 mins followed by AbzGly-Leu-Lys-Arg-Gly-Gly-3-(NO2)Tyr substrate addition and measured for 15 mins by fluorescence method
Outline: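 West Nile virus NS2B-NS3 protease at 150 nM with internally quenched substrate Abz-Gly-Leu-Lys-Arg-Gly-Gly-3-(NO2)Tyr. IC50 is calculated for 50 μM substrate.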

Huh-7 = assay: Cytotoxicity against human HuH7 cells assessed as reduction in cell viability up to 12.5 uM after 24 to 48 hrs by CellTiter-Blue assay; format: cell-based
Outline: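 Huh-7 cells exposed to compounds for 24 h and 48 h. Metabolic activity is read as % reduction relative to nontreated cells, with 80% viability used as the cutoff.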

[5] = molecular target: T2, Nonstructural protein 3 (Zika virus) (UniProt A0A024AXB9); assay: Inhibition of C-terminal His6-tagged unlinked Zika virus NS2B-NS3 protease domain expressed in Escherichia coli Bl21(DE3) at 200 to 400 nM using Bz-Nle-Lys-Lys-Arg-AMC as substrate after 30 mins in presence of cn-716 by fluorophotometric method
Nonstructural protein 3 [6] = molecular target: T1, Nonstructural protein 3; assay: Inhibition of C-terminal His6-tagged linked Zika virus NS2B-NS3 protease domain expressed in Escherichia coli Bl21(DE3) using Bz-Nle-Lys-Lys-Arg-AMC as substrate after 30 mins by fluorophotometric method
Outline: (§2)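 Fluorogenic substrate Bz-Nle-Lys-Lys-Arg-AMC against linked gZiPro, run at four substrate concentrations across a range of inhibitor concentrations. Ki comes from nonlinear least-squares fits to a noncompetitive inhibition model, and the mode is checked on Cornish–Bowden plots.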

Nonstructural protein 3 [7] = molecular target: T1, Nonstructural protein 3; assay: Non-competitive inhibition of C-terminal His6-tagged linked Zika virus NS2B-NS3 protease domain expressed in Escherichia coli Bl21(DE3) using Bz-Nle-Lys-Lys-Arg-AMC as substrate after 30 mins by Cornish-Bowden plot analysis; outline: as §2
Nonstructural protein 3 [8] = molecular target: T1, Nonstructural protein 3; assay: Binding affinity to C-terminal His6-tagged linked Zika virus NS2B-NS3 protease domain by SPR analysis
Outline: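 Dissociation constants measured by surface plasmon resonance, with the linked Zika NS2B-NS3 protease (gZiPro) immobilized on the chip.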

[9] = molecular target: T2, Nonstructural protein 3 (Zika virus); assay: Competitive inhibition of C-terminal His6-tagged linked Zika virus NS2B-NS3 protease domain expressed in Escherichia coli Bl21(DE3) using Bz-Nle-Lys-Lys-Arg-AMC as substrate after 30 mins by Cornish-Bowden plot analysis
[10] = Selectivity index, ratio of IC50 for C-terminal His6-tagged linked West Nile virus NS2B-NS3 protease domain expressed in Escherichia coli Bl21(DE3) to Ki for non-competitive inhibition of C-terminal His6-tagged linked Zika virus NS2B-NS3 protease domain expressed in Escherichia coli Bl21(DE3)
Genome polyprotein [11] = molecular target: Genome polyprotein (dengue virus type 2, UniProt P29990); assay: Inhibition of C-terminal His6-tagged linked Dengue virus serotype 2 NS2B-NS3 protease domain expressed in Escherichia coli Bl21(DE3) preincubated for 15 mins followed by Abz-Nle-Lys-Arg-Arg-Ser-3-(NO2)Tyr substrate addition and measured for 15 mins by fluorescence method
Outline: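 DENV-2 NS2B-NS3 protease used at 100 nM against the FRET substrate Abz-Nle-Lys-Arg-Arg-Ser-3-(NO2)Tyr. IC50 values were calculated for a substrate concentration of 50 μM.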

Trypsin (Homo sapiens) = Trypsin (Homo sapiens) (UniProt P07477+P07478+P35030); assay: Inhibition of trypsin (unknown origin) at 25 uM using Boc-Val-Pro-Arg-AMC as substrate preincubated for 15 mins followed by substrate addition and measured for 10 mins by fluorescence assay; format: protein assay; outline: as §1

Sequence of Genome polyprotein (dengue virus type 2, UniProt P29990) (P29990 1346-1475 limits assumed): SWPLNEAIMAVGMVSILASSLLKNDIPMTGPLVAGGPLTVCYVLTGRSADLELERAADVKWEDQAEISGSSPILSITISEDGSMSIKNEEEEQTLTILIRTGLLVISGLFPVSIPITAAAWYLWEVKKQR
Sequence of Genome polyprotein (dengue virus type 2, UniProt P29990) (P29990 1476-2093 limits assumed): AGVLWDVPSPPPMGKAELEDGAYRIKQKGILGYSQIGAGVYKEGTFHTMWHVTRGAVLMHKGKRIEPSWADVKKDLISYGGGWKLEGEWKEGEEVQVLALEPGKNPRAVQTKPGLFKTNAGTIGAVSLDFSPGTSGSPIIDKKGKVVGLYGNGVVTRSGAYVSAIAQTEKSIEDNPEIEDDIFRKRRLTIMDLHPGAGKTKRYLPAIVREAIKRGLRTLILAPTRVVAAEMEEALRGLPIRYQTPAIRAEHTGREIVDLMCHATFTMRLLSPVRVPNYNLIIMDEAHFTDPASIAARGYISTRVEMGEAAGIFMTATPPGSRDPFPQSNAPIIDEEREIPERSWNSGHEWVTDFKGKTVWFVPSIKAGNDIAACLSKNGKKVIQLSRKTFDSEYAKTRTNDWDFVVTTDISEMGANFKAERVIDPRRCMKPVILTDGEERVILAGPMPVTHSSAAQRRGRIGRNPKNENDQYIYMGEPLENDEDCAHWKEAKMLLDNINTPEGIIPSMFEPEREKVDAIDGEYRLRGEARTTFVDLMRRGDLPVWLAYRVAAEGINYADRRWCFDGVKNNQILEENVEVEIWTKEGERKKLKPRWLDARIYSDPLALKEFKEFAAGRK
T2 sequence (A0A024AXB9 as listed by the source): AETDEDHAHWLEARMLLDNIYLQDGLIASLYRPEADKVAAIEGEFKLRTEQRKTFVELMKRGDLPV
T1 sequence (A0A024AXB9 whole entry, the tested form may be a part): as the sequence (A0A024AXB9 as listed by the source) above
Sequence of Genome polyprotein (West Nile virus, UniProt P06935) (P06935 1371-1501 limits assumed): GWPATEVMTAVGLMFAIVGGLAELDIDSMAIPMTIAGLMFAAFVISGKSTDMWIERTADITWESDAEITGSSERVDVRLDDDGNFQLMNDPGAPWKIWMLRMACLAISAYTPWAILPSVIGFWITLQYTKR
Sequence of Genome polyprotein (West Nile virus, UniProt P06935) (P06935 1502-2120 limits assumed): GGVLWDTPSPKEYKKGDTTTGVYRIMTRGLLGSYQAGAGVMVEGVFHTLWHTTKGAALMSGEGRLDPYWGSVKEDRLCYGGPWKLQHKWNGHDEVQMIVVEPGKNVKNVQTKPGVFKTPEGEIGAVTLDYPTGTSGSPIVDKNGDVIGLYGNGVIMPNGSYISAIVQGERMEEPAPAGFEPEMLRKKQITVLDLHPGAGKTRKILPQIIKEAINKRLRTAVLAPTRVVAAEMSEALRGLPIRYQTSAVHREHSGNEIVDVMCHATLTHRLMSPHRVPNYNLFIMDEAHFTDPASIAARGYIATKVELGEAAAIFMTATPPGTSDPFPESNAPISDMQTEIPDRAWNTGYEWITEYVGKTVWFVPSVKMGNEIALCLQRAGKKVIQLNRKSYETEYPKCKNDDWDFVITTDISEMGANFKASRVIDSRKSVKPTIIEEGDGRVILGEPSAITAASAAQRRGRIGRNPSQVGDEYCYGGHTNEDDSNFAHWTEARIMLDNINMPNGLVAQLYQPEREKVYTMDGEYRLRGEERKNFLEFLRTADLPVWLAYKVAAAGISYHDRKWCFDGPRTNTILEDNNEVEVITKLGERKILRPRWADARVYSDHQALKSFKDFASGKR

SMILES | inhibition [1] | IC50 (Nonstructural protein 3 [2]) [nM] | Selectivity Index [3] | IC50 (Genome polyprotein [4]) [µM] | Activity (Huh-7) | inhibition [5] | IC50 (Nonstructural protein 3 [6]) [µM] | Ki (Nonstructural protein 3 [7]) [nM] | Kd (Nonstructural protein 3 [8]) [nM] | inhibition [9] | Selectivity Index [10] | IC50 (Genome polyprotein [11]) [µM] | inhibition (Trypsin (Homo sapiens))
COc1ccc(C[C@H]2C(=O)N[C@@H](CCCCN)C(=O)N(C)[C@@H](Cc3ccccc3)C(=O)N[C@@H](CCCCN)C(=O)N(C)[C@@H](CO)C(=O)N(C)[C@@H](Cc3ccc(OC)cc3)C(=O)N[C@@H](CCCCN)C(=O)N(C)[C@@H](Cc3ccc(OC)cc3)C(=O)N(C)[C@@H](Cc3ccc(OC)cc3)C(=O)N[C@@H](CCCCN)C(=O)N[C@H](C(N)=O)CSCC(=O)N[C@@H](Cc3ccc(O)cc3)C(=O)N2C)cc1 ({CH2CO}-Y[NMeY](Me)K[NMeF]K[NMeS][NMeY](Me)K[NMeY](Me)[NMeY](Me)KC-NH2; thioether N-12) | inactive | 250 | > 10 | 3.9 | Non-Toxic | Active | 0.62 | 440 | 9 | inactive | > 10 | 1.7 | inactive
CC[C@H](C)[C@@H]1NC(=O)[C@H](C)NC(=O)[C@@H](Cc2ccc(O)cc2)NC(=O)CSC[C@@H](C(N)=O)NC(=O)[C@H](CC(N)=O)NC(=O)[C@H](CC(C)C)N(C)C(=O)[C@H](Cc2ccc(O)cc2)NC(=O)[C@H](CCCCN)NC(=O)[C@H](CC(N)=O)NC(=O)[C@H](Cc2ccc(O)cc2)NC(=O)[C@H](Cc2ccc(OC)cc2)N(C)C(=O)[C@H]([C@@H](C)CC)NC1=O | – | 3200 | – | > 20 | – | – | 7.1 | 3500 | 168 | inactive | – | > 20 | –
COc1ccc(C[C@H]2C(=O)N[C@@H](Cc3ccccc3)C(=O)N[C@H](C(N)=O)CSCC(=O)N[C@@H](Cc3ccc(O)cc3)C(=O)N[C@@H]([C@@H](C)O)C(=O)N[C@@H](CC(N)=O)C(=O)N[C@@H](Cc3ccccc3)C(=O)N[C@@H](Cc3ccc(O)cc3)C(=O)N[C@@H](CC(C)C)C(=O)N[C@@H](Cc3ccc(O)cc3)C(=O)N3CCC[C@H]3C(=O)N[C@@H](Cc3ccc(O)cc3)C(=O)N2C)cc1 ({CH2CO}-YTNFYLYPY[NMeY](Me)FC-NH2; thioether N-12) | – | 2200 | > 10 | > 20 | – | – | 3.3 | 2000 | 8 | inactive | > 10 | > 20 | –
CC(C)C[C@@H]1NC(=O)[C@H]([C@@H](C)O)NC(=O)[C@H](Cc2ccc(O)cc2)NC(=O)CSC[C@@H](C(N)=O)NC(=O)[C@H](Cc2ccccc2)NC(=O)[C@H](Cc2ccccc2)NC(=O)[C@H]([C@@H](C)O)NC(=O)CN(C)C(=O)[C@H](CC(N)=O)NC(=O)[C@H](Cc2cnc[nH]2)NC(=O)[C@H](Cc2ccccc2)NC(=O)[C@@H]2CCCN2C1=O ({CH2CO}-YTLPFHN[Sar]TFFC-NH2; thioether N-12) | – | ≥ 50000 | – | > 20 | – | – | – | > 100000 | 5 | inactive | – | > 20 | –
CC[C@H](C)[C@@H]1NC(=O)CN(C)C(=O)[C@H](Cc2ccc(O)cc2)NC(=O)CSC[C@@H](C(N)=O)NC(=O)[C@@H]2CCCN2C(=O)[C@H]([C@@H](C)CC)NC(=O)[C@H](Cc2ccc(OC)cc2)N(C)C(=O)[C@H](Cc2ccc(OC)cc2)N(C)C(=O)[C@H](CC(N)=O)NC(=O)[C@H](Cc2ccc(O)cc2)NC(=O)[C@H](CCCCN)NC(=O)[C@H](C)NC1=O ({CH2CO}-Y[Sar]IAKYN[NMeY](Me)[NMeY](Me)IPC-NH2; thioether N-12) | – | 4600 | – | ≥ 20 | – | – | 16.5 | 20400 | 9 | inactive | – | ≥ 20 | –
CC[C@H](C)[C@@H]1NC(=O)[C@H](CC(N)=O)NC(=O)[C@H](C(C)C)NC(=O)[C@H](CC(C)C)NC(=O)[C@H]([C@@H](C)O)NC(=O)[C@H](CC(N)=O)NC(=O)[C@H](Cc2ccc(OC)cc2)N(C)C(=O)[C@H]([C@@H](C)CC)NC(=O)[C@H](CCCCN)NC(=O)[C@H](Cc2c[nH]c3ccccc23)NC(=O)[C@H](Cc2ccc(O)cc2)NC(=O)CSC[C@@H](C(N)=O)NC1=O ({CH2CO}-YWKI[NMeY](Me)NTLVNIC-NH2; thioether N-12) | inactive | 1500 | 4 | > 10 | Non-Toxic | – | 1.32 | 800 | 20 | inactive | 9 | > 10 | inactive
